Measurements reported in ChEMBL document CHEMBL1139892 (J Nat Prod, 2007).
Values after ≈ are worked out from the molar mass of the structure shown. Counter-ions that a name gives are not always drawn.

Columns and labels:
KB = test: Cytotoxicity against KB cells by colorimetric method; assay type: cell-based; details: Homo sapiens
Outline: (§1)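 KB and BC cells were tested by the colorimetric method of Skehan and co-workers, with ellipticine as the reference compound.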

[1] = target: T1, Prostaglandin G/H synthase 2 (Homo sapiens, UniProt P35354); test: Inhibition of COX2 by radioimmunoassay method
T1 sequence (P35354 whole entry): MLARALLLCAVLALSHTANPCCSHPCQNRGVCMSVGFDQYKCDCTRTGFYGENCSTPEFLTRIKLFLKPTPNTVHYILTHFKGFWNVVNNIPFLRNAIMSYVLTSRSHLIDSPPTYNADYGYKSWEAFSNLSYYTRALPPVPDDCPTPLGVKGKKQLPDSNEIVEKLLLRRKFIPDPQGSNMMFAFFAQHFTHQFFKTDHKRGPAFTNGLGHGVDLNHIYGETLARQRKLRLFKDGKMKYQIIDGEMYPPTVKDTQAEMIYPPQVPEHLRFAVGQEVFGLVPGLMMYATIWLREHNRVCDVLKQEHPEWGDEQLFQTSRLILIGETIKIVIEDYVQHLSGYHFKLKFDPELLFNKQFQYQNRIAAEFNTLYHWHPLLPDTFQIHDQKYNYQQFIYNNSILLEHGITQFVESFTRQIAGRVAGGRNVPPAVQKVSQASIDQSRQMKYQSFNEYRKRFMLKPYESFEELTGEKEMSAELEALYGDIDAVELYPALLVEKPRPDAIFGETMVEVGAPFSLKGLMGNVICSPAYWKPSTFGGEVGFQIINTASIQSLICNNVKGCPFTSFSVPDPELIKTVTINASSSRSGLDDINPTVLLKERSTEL

[2] = test system: Mycobacterium tuberculosis; test: Antimycobacterial activity against Mycobacterium tuberculosis H37Ra by microplate Alamar Blue assay; assay type: functional
Outline: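 M. tuberculosis H37Ra grown in Middlebrook 7H9 broth; growth read colorimetrically with Alamar Blue in microplates and reported as MIC; isoniazid and kanamycin sulfate included as reference drugs.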

[3] = Cytotoxicity against BC cells by colorimetric method; assay type: cell-based; details: Homo sapiens; outline: as §1
[4] = target: Prostaglandin G/H synthase 1 (Homo sapiens, UniProt P23219); test: Inhibition of COX1 by radioimmunoassay method
Plasmodium falciparum = test: Antimalarial activity against multidrug-resistant Plasmodium falciparum K1 by micro culture radioisotope technique; assay type: functional, organism-based
Candida albicans = test: Antifungal activity against Candida albicans by colorimetric method; assay type: functional, organism-based

Sequence of Prostaglandin G/H synthase 1 (P23219 whole entry): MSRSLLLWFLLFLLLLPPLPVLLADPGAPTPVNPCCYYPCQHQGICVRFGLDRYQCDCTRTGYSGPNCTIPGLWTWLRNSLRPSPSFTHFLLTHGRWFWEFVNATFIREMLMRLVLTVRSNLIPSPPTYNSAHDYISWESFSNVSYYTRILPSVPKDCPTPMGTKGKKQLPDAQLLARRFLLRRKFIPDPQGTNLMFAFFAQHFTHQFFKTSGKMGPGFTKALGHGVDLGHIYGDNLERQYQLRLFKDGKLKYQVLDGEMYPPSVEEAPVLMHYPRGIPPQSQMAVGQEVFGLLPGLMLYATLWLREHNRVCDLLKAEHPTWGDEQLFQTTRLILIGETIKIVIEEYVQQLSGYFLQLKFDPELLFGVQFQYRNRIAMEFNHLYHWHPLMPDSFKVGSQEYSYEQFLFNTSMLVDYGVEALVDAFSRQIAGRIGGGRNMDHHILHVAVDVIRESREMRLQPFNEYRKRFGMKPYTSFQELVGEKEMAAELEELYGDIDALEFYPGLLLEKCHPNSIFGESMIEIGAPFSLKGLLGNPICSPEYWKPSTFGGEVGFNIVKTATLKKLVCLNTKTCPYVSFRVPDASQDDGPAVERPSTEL

Structure (SMILES) | IC50 (KB) [µM] | IC50 [1] [µM] | MIC [2] [µM] | IC50 [3] [µM] | IC50 [4] [µM] | IC50 (Plasmodium falciparum) [µM] | IC50 (Candida albicans) [µM]
COc1cc(O)cc(CCc2ccccc2O)c1 [BATATASIN IV] | > 81.8 | > 40.9 | 205 (≈ 50 µg/mL) | > 81.8 | > 40.9 | > 81.8 | > 205
COc1cc(CCc2ccccc2O)cc(O)c1C [BAUHINOL E] | > 77.5 |  | 194 (≈ 50 µg/mL) | > 77.5 |  | > 77.5 | > 194
COc1c(C)c(O)cc2c1Oc1ccccc1C(O)C2 (configuration not stated) [BAUHINOXEPIN G] | > 73.5 |  | 91.9 (≈ 25 µg/mL) | > 73.5 |  | > 73.5 | > 184
COc1cc(OC)c(O)c([C@@H]2Cc3ccccc3O2)c1 [BAUHIBENZOFURIN A] | > 73.5 |  | 368 (≈ 100 µg/mL) | > 73.5 |  | > 73.5 | 130
COc1c(C)c(OC)c2c(c1O)CCc1c(O)cccc1O2 [BAUHINOXEPIN E] | > 66.2 | > 33.1 | 331 (≈ 100 µg/mL) | > 66.2 | > 33.1 | > 66.2 | > 166
C[C@H]1[C@@H](O)O[C@@H]2O[C@@]3(C)CC[C@H]4[C@H](C)CC[C@@H]1[C@@]24OO3 [ARTENIMOL] |  |  |  |  |  | 0.0042 | 
Oc1cc(O)cc(CCc2ccccc2)c1 [DIHYDROPINOSYLVIN] | > 93.4 | > 46.7 | 117 (≈ 25 µg/mL) | > 93.4 | > 46.7 | > 93.4 | > 234
COC1=C(C)C(=O)C2=C(CCc3cc(O)ccc3O2)C1=O [BAUHINOXEPIN I] | 38.8 | 10.1 | 175 (≈ 50 µg/mL) | 41.9 | > 34.9 | 10.5 | > 175
COc1cc(CCc2ccccc2O)c(O)c(OC)c1 | > 72.9 |  | 91.2 (≈ 25 µg/mL) | > 72.9 |  | > 72.9 | > 182
COc1cc(CCc2ccccc2O)cc(OC)c1 | > 77.5 |  | 194 (≈ 50 µg/mL) | > 77.5 |  | > 77.5 | 49.6
COc1c(O)c(C)c(OC)c2c1CCc1c(O)cccc1O2 [BAUHINOXEPIN F] | 29.4 | 6.9 | 662 (≈ 200 µg/mL) | 27.4 | > 33.1 | > 66.2 | 77.8
Cc1c2ccncc2c(C)c2c1[nH]c1ccccc12 [ELLIPTECINE] | 5.3 |  |  | 6.1 |  |  | 
NNC(=O)c1ccncc1 [ISONIAZID] |  |  | 0.29 (≈ 0.0398 µg/mL) |  |  |  | 
COc1c(C)c(O)cc2c1Oc1cccc(O)c1CC2 [BAUHINOXEPIN D] | 41.5 |  | 184 (≈ 50 µg/mL) | 45.5 |  | > 73.5 | > 184
COC1=C(C)C(=O)C2=C(CCc3c(O)cccc3O2)C1=O [BAUHINOXEPIN H] | 15.7 | > 34.9 | 87.4 (≈ 25 µg/mL) | 11.5 | > 34.9 |  | > 175
C[C@@H]1[C@H](O)[C@@H](C)/C=C/C=C/C=C/C=C/C=C/C=C/C=C/[C@H](O[C@@H]2O[C@H](C)[C@@H](O)[C@H](N)[C@@H]2O)C[C@@H]2O[C@](O)(C[C@@H](O)C[C@@H](O)[C@H](O)CC[C@@H](O)C[C@@H](O)CC(=O)O[C@H]1C)C[C@H](O)[C@H]2C(=O)O [AMPHOTERICIN B] |  |  |  |  |  |  | 0.04
NC[C@H]1O[C@H](O[C@H]2[C@H](O)[C@@H](O[C@H]3O[C@H](CO)[C@@H](O)[C@H](N)[C@H]3O)[C@H](N)C[C@@H]2N)[C@H](O)[C@@H](O)[C@@H]1O [KANAMYCIN SULFATE] |  |  | 3.43 |  |  |  | 
COc1cc(O)cc(CCc2ccccc2)c1 | 51.7 |  | 219 (≈ 50 µg/mL) | 72.3 |  | > 87.7 | 68.4
COC1=CC(=O)C2=C(CCc3ccccc3O2)C1=O [BAUHINOXEPIN J] | 10.5 |  | 24.4 (≈ 6.25 µg/mL) | 12.1 |  | 5.8 | > 195
Cc1c(O)cc2c(c1O)C(=O)C[C@@H](c1ccccc1)O2 | > 74 |  | > 741 | > 74 |  | > 74 | > 185
COc1cc2c(c(O)c1C)Oc1cccc(O)c1CC2 [BAUHINOXEPIN C] | 44.8 |  | 184 (≈ 50 µg/mL) | 32.3 |  | > 73.5 | 79.4
Cc1c(O)c(C)c2c(c1O)C(=O)C[C@@H](c1ccccc1)O2 [DEMETHOXYMATTEUCINOL] | > 70.4 |  | > 704 | > 70.4 |  | 9.5 | > 176
